Columns and labels:
Rattus norvegicus = experiment: Antiinflammatory activity in Wistar rat assessed as inhibition of carrageenan-induced paw edema administered 30 mins prior challenge measured after 3 hrs; type: functional
Outline: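 Rats were dosed orally. Thirty minutes later, 1% carrageenan was injected subcutaneously into the plantar surface of the hind paw, and paw volume was remeasured 3 h afterward. Percent inhibition came from comparing the volume increase against a control group. ED50 (dose giving 50% inhibition) was derived from least-squares probit response vs log dose regression.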

[1] = Acute toxicity in ip dosed ddY mouse measured after 168 hrs; type: organism-based; conditions: in vivo
Outline: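 Male ddY mice, four per group, given a single ip injection; deaths assessed 168 h after dosing. LD50 calculated by the method of Weil.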

Mus musculus = experiment: Analgesic activity in ip dosed ddY mouse assessed as prevention of pseudoavoidance reflex co-administered with 5 mg/kg, sc morphine hydrochloride by tail pinch method; type: functional
Outline: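 Groups of eight male ddY mice (25–30 g) got the compound ip as a suspension in 0.5% CMC, together with a threshold dose of morphine hydrochloride (5 mg/kg sc). The read-out was prevention of pseudoavoidance reflexes (biting, squeaking, looking backward) after tail pinching with forceps. ED50 was calculated by the Litchfield–Wilcoxon method.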

| SMILES | ED50 (Rattus norvegicus) [mg/kg] | LD50 at 168 h [1] [mg/kg] | ED50 (Mus musculus) [mg/kg] |
| --- | --- | --- | --- |
| COc1cc(CC(=O)O)cc(C(C)C)c1 | > 100 | 1600 | – |
| CCCCOc1cc(C)cc(CC(=O)O)c1 | > 100 | 673 | – |
| COc1cc(CC(=O)O)cc(C2CCCCC2)c1 | > 100 | 564 | – |
| COc1cc(CC(=O)O)cc(-c2ccc(F)cc2)c1 | 50 | 565 | – |
| COc1cc(CC(=O)O)cc(-c2ccc(Cl)cc2Cl)c1 | 70 | 336 | – |
| COc1cc(CC(=O)O)cc(-c2ccc(C)cc2)c1 | > 100 | 566 | – |
| Cc1cc(CC(=O)O)cc(OCC(C)C)c1 | > 100 | 1000 | – |
| COc1ccc(-c2cc(CC(=O)O)cc(OC)c2)cc1 | > 100 | 636 | 165 |
| COc1cc(C)cc(CC(=O)O)c1 | > 100 | 673 | – |
| O=C(O)Cc1cc(O)cc(-c2ccc(Cl)cc2)c1 | > 100 | 141 | – |
| COc1cc(CC(=O)O)cc(-c2ccccc2)c1 | 60 | 566 | – |
| COC(=O)Cc1cc(O)cc(-c2ccc(Cl)cc2)c1 | > 100 | > 1600 | – |
| CCOc1cc(CC(=O)O)cc(-c2ccccc2)c1 | > 100 | 400 | – |
| CCCOc1cc(CC(=O)O)cc(-c2ccccc2)c1 | > 100 | 475 | – |
| CCCCOc1cc(CC(=O)O)cc(-c2ccccc2)c1 | > 100 | > 1600 | – |
| CC(C)COc1cc(CC(=O)O)cc(-c2ccccc2)c1 | > 100 | 566 | – |
| CCCCCOc1cc(CC(=O)O)cc(-c2ccccc2)c1 | > 100 | 1130 | – |
| CCOc1cc(CC(=O)O)cc(-c2ccc(Cl)cc2)c1 | 51 | 284 | – |

| SMILES | ED50 (Rattus norvegicus) [mg/kg] | LD50 at 168 h [1] [mg/kg] | ED50 (Mus musculus) [mg/kg] |
| --- | --- | --- | --- |
| CCCOc1cc(CC(=O)O)cc(-c2ccc(Cl)cc2)c1 | 97 | 400 | – |
| CCCCOc1cc(CC(=O)O)cc(-c2ccc(Cl)cc2)c1 | > 100 | 237 | – |
| CC(C)COc1cc(CC(=O)O)cc(-c2ccc(Cl)cc2)c1 | > 100 | 139 | – |
| CCCCCOc1cc(CC(=O)O)cc(-c2ccc(Cl)cc2)c1 | > 100 | 475 | – |
| CCOC(=O)Cc1cc(O)cc(-c2ccc(Cl)cc2)c1 | > 100 | > 1600 | – |
| COc1cc(CCO)cc(-c2ccc(Cl)cc2)c1 | 47 | 673 | – |
| COc1cc(CCC(=O)O)cc(-c2ccc(Cl)cc2)c1 | > 100 | 284 | – |
| COc1cc(CC(N)=O)cc(-c2ccc(Cl)cc2)c1 | > 100 | > 1600 | – |
| COc1cc(CC(=O)NO)cc(-c2ccc(Cl)cc2)c1 | > 100 | > 1600 | – |
| COC(=O)Cc1cc(OC)cc(-c2ccc(Cl)cc2)c1 | 35 | 1600 | – |
| CCOC(=O)Cc1cc(OC)cc(-c2ccc(Cl)cc2)c1 | 29 | 1130 | – |
| COC(=O)Cc1cc(OC(C)=O)cc(-c2ccc(Cl)cc2)c1 | > 100 | > 1600 | – |
| COC(=O)Cc1cc(OS(C)(=O)=O)cc(-c2ccc(Cl)cc2)c1 | > 100 | 1130 | – |
| COc1cc(C(=O)O)cc(-c2ccc(Cl)cc2)c1 | > 100 | 1130 | – |
| COc1cc(CC(=O)O)cc(-c2ccccc2Cl)c1 | 39 | 252 | 195 |
| COc1cccc(CC(=O)O)c1 | > 100 | 504 | – |
| COc1cc(CC(=O)O)cc(-c2ccc(Cl)cc2)c1 | 11 | 570 | 38 |
| CC(C)Cc1ccc(C(C)C(=O)O)cc1 (stereo unspecified) [IBUPROFEN] | 25 | 336 | 69 |

Reference: ChEMBL document CHEMBL3244229, “Nonsteroidal antiinflammatory agents. 1. 5-Alkoxy-3-biphenylylacetic acids and related compounds as new potential antiinflammatory agenst” (J Med Chem, 1977)
